In BindingDB's records for doi:10.1021/jm049090z (The Bristol-Myers Squibb Pharmaceutical Research Institute, 2005):

Target: T1, DNA topoisomerase 1 (Homo sapiens, UniProt P11387)
T1 sequence (P11387 whole entry): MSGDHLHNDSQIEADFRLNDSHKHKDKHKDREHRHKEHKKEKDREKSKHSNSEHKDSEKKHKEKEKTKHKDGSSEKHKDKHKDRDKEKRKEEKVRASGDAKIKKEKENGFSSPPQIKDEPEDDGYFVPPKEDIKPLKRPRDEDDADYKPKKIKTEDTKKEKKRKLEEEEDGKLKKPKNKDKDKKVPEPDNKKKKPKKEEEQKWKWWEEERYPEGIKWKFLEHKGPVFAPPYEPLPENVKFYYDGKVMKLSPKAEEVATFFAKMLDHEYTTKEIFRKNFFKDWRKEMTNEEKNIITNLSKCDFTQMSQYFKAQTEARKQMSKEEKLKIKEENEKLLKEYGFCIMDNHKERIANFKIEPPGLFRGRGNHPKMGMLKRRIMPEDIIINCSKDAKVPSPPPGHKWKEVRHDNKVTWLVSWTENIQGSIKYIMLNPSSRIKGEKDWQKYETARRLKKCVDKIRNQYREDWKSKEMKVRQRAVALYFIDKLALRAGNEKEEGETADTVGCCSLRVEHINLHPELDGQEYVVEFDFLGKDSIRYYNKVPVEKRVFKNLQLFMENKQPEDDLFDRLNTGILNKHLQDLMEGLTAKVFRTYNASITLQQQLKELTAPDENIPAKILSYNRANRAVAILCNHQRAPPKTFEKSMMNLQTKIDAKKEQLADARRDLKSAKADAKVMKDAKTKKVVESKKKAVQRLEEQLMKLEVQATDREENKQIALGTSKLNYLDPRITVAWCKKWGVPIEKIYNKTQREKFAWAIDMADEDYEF
Assay: Topoisomerase I activity for single-strand breaks in the DNA substrate
Procedure, shortened: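 Topo I-mediated DNA cleavage assay using covalently closed, supercoiled phage PM2 DNA as substrate; read-out is induction of single-strand breaks.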

SMILES | EC50 [nM]
O=C1NC(=O)c2c1c1c3cc(F)c(F)cc3sc1c1c2c2cc(F)c(F)cc2n1C1OC(CO)C(F)(F)C(O)C1O (centres undefined) [13-(5,5-difluoro-3,4-dihydroxy-6-hydroxymethyltetrahydro-2H-2-pyranyl)-2,3,9,10-tetrafluoro-5,6,7,13-tetrahydrobenzo[4,5]thieno[2,3-a]pyrrolo[4,3-c]carbazole-5,7-dione] | 80
O=C1NC(=O)c2c1c1c3cc(F)ccc3[nH]c1c1c2c2cc(F)ccc2n1C1OC(CF)[C@@H](O)C(O)C1O (some centres undefined) [Name not given] | 704
O=C1NC(=O)c2c1c1c3cc(F)c(F)cc3sc1c1c2c2cc(F)c(F)cc2n1C1OC(CF)C(O)C(O)C1O (centres undefined) [2,3,9,10-tetrafluoro-13-(6-fluoromethyl-3,4,5-trihydroxytetrahydro-2H-2-pyranyl)-5,6,7,13-tetrahydrobenzo[4,5]thieno[2,3-a]pyrrolo[4,3-c]carbazole-5,7-dione] | 240
O=C1NC(=O)c2c1c1c3cc(F)c(F)cc3[nH]c1c1c2c2cc(F)c(F)cc2n1C1OC(CF)C(O)C(O)C1O (centres undefined) [2,3,9,10-tetrafluoro-12-(6-fluoromethyl-3,4,5-trihydroxytetrahydro-2H-2-pyranyl)-6,7,12,13-tetrahydro-5H-indolo[2,3-a]pyrrolo[3,4-c]carbazole-5,7-dione] | 480
